According to ChEMBL document CHEMBL1128460, “Design, synthesis, and structure-activity relationships of a new series of alpha-adrenergic agonists: spiro[(1,3-diazacyclopent-1-ene)-5,2'-(1',2',3',4'- tetrahydronaphthalene)]” (J Med Chem, 1995):

Tests used:
[1] = molecular target: T1, Adrenergic receptor alpha-1 (Rattus norvegicus, UniProt P15823+P23944+P43140); experiment: Displacement of [3H]prazosin from rat cortex Alpha-1 adrenergic receptor
T1 sequence (P15823 whole entry): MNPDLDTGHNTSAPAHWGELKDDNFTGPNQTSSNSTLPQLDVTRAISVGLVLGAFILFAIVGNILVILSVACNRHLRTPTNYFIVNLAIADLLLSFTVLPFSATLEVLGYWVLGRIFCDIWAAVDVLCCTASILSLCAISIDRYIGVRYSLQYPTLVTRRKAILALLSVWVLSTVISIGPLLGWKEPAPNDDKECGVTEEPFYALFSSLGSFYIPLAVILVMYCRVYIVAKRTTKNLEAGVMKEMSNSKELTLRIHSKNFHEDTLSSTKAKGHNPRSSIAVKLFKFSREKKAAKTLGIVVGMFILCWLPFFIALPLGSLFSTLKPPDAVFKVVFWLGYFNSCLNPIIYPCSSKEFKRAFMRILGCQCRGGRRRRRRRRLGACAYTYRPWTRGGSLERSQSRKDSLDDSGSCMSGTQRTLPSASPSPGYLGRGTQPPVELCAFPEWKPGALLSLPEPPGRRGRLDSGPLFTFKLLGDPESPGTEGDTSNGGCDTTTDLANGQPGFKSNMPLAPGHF
T1 sequence (P23944 whole entry): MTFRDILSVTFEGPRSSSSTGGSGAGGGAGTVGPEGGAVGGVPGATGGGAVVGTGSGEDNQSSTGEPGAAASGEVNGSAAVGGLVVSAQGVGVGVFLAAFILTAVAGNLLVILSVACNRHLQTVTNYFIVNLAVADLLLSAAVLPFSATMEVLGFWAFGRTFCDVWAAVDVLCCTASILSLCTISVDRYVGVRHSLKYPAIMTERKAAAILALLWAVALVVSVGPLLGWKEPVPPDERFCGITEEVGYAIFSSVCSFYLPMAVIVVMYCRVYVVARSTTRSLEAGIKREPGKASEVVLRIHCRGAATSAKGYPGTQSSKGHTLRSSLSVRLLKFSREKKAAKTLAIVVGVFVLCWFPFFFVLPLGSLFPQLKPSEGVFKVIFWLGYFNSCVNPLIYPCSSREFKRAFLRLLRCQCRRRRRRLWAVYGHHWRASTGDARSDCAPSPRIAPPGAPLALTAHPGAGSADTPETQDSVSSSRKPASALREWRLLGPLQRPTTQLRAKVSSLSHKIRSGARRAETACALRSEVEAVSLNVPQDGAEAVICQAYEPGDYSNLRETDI
T1 sequence (P43140 whole entry): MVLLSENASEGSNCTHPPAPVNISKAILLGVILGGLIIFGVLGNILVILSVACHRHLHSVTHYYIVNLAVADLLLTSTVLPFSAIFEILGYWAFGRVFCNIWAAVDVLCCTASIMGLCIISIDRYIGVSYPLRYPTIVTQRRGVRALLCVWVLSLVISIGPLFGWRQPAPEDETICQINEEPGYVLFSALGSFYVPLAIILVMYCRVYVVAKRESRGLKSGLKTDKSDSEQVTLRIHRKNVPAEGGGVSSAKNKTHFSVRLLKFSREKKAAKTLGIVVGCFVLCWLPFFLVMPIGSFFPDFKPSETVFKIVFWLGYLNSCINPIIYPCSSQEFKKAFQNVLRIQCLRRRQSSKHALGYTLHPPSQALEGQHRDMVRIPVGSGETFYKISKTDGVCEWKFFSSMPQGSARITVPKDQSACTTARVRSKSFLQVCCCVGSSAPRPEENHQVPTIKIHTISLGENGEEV
Summary of the method: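 Rat cortex membranes labelled with [3H]prazosin (0.3 nM), nonspecific binding with prazosin (10 µM). Nine drug concentrations spanning 3 log units, IC50 by log-probit analysis. Ki by Cheng–Prusoff using Kd from Scatchard saturation. At least three independent experiments in duplicate.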

[2] = molecular target: T2, Alpha-2B adrenergic receptor (Rattus norvegicus, UniProt P19328); experiment: Binding affinity towards Alpha-2B adrenergic receptor in neonatal rat lung using [3H]-RX-821002 as radioligand
T2 sequence (P19328 whole entry): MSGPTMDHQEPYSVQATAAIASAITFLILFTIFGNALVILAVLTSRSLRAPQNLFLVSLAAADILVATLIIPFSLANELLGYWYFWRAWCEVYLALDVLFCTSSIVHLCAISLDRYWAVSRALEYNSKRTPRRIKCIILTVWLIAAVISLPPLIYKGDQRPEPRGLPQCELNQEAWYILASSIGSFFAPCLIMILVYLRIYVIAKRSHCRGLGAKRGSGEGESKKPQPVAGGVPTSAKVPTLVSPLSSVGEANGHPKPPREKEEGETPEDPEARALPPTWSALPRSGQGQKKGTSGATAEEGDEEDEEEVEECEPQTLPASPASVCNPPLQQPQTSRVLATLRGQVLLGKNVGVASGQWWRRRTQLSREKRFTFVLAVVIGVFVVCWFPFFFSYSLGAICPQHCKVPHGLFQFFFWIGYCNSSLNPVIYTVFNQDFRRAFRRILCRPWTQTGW
Summary of the method: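 Neonatal rat lung membranes with [3H]RX821002 (0.5 nM), nonspecific binding with phentolamine (10 µM). Nine concentrations over 3 log units, IC50 by log-probit, Ki by Cheng–Prusoff with Scatchard-derived Kd. ≥3 independent experiments in duplicate.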

[3] = molecular target: T3, Alpha-2A adrenergic receptor (Homo sapiens, UniProt P08913); experiment: Binding affinity towards Alpha-2A adrenergic receptor in human platelets using [3H]RX-821002 as radioligand
T3 sequence (P08913 whole entry): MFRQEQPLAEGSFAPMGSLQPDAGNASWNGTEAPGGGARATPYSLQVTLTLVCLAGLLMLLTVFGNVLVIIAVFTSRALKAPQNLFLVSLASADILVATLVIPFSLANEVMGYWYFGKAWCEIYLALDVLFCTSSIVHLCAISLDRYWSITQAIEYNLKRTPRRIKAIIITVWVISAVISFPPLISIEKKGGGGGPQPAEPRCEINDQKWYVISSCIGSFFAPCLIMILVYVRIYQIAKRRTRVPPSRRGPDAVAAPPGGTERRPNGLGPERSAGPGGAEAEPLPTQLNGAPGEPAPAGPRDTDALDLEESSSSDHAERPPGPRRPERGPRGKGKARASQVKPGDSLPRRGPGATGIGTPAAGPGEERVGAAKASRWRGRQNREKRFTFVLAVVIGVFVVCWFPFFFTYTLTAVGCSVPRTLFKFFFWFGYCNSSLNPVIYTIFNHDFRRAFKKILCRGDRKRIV
Summary of the method: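 Human platelet membranes with [3H]RX821002 (1.5 nM), nonspecific binding with phentolamine (10 µM). Displacement at nine concentrations spanning 3 orders of magnitude, IC50 by log-probit analysis, converted to Ki using Scatchard Kd. ≥3 independent duplicate experiments.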

Canis familiaris [4] = species on record: Canis familiaris; experiment: Effective concentration for the agonist in the isolated blood vessel using in vitro femoral artery; type: functional; conditions: Canis lupus familiaris
Summary of the method: (§1)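 Vessel segments from mongrel dogs (15–25 kg) anesthetized with pentobarbital (30 mg/kg iv), mounted for isometric tension in physiological saline. Equilibrated 90 min with bath changes every 30 min, rauwolscine (10^-7 M) present throughout. Primed with KCl (100 mM), then phenylephrine (1 µM). Agonist concentration–response curves run at half-log steps, giving EC50 (µM) and Emax as % of phenylephrine maximum; mean ±SD.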

Canis familiaris [5] = species on record: Canis familiaris; experiment: Effective concentration for the agonist in the isolated blood vessel using in vitro saphenous vein; type: functional; conditions: Canis lupus familiaris; summary of the method: as §1
Canis familiaris [6] = species on record: Canis familiaris; experiment: Maximal contractile response obtained with the agonist (expressed as a percentage of the maximal contraction to phenylephrine in the dog femoral artery); type: functional, Canis lupus familiaris; summary of the method: as §1
Canis familiaris [7] = species on record: Canis familiaris; experiment: Maximal contractile response obtained with the agonist (expressed as a percentage of the maximal contraction to phenylephrine in the dog saphenous vein); type: functional, Canis lupus familiaris; summary of the method: as §1
[8] = molecular target: T4, Adrenergic receptor alpha (Rattus norvegicus) (UniProt P15823+P23944+P43140+P22086+P19328+P22909); experiment: Alpha adrenergic activity was evaluated as concentration (iv) which increases the arterial pressure by 20 mmHg in the pithed rat; type: functional, organism-based; conditions: Artery
[9] = ratio of C20 obtained in the absence or presence of [C20 ( 0.1 mg of prazosin ) / C20 (control)]; type: functional
Summary of the method: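 Pithed rats pretreated with tertatolol (100 mg/kg), then 10 min later with prazosin (100 µg/kg). Cumulative iv agonist doses given another 10 min later at 20 s intervals. Arterial pressure recorded, C20 (dose giving +20 mmHg) determined. Ratio calculated as C20(prazosin)/C20(control); 3–6 determinations.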

[10] = ratio of C20 obtained in the absence or presence of [C20 (1 mg of yohimbine.) / C20 (control)]; type: functional
Summary of the method: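 Pithed rat arterial pressure assay with tertatolol (100 mg/kg) pretreatment, then yohimbine (1 mg/kg) 10 min later. Cumulative iv agonist doses given at 20 s intervals after a further 10 min, C20 (+20 mmHg dose) obtained. Ratio expressed as C20(yohimbine)/C20(control); 3–6 determinations.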

[11] = molecular target: T4, Adrenergic receptor alpha (Rattus norvegicus); experiment: Alpha adrenergic activity was evaluated as maximal pressure response caused by agonist, expressed in mmHg (the maximum obtained with phenylephrine is 150 mmHg).; type: functional
[12] = Ratio of C20 (pithed rat) to that of EC50 (saphenous vein); type: functional
[13] = Ratio of C20 (pithed rat) to that of EC50(saphenous vein); type: functional

`C1=NCC2(CCc3ccccc3C2)N1` (stereo unspecified) showed a Ki [1] of 14.4 µM, a Ki [2] of 275 nM and a Ki [3] of 34 nM. For the same molecule, the EC50 (Canis familiaris [4]) was 7.5 µM, the EC50 (Canis familiaris [5]) was 1300 nM and the Emax (Canis familiaris [6]) was 19. For the same molecule, the Emax (Canis familiaris [7]) was 99, the C20 [8] was 4 µg/kg and the Ratio [9] was 2. It also gave a Ratio [10] of 5.3 and a Max [11] of 120 mmHg.

With `CN1C=NCC12CCc1ccccc1C2` (stereo unspecified) the Emax (Canis familiaris [6]) was 0, the Emax (Canis familiaris [7]) was 0 and the C20 [8] was 675 µg/kg. It also gave a Ratio [9] of 1.55, a Ratio [10] of 1.9 and a Max [11] of 73 mmHg.

For `Cc1ccc2c(c1)CC1(CC2)CN=CN1` (stereo unspecified), the Ki [1] was 1 µM, the Ki [2] was 50 nM and the Ki [3] was 7 nM. It also gave an EC50 (Canis familiaris [4]) of 74 µM, an EC50 (Canis familiaris [5]) of 260 nM and an Emax (Canis familiaris [6]) of 5. It also gave an Emax (Canis familiaris [7]) of 64, a C20 [8] of 8 µg/kg and a Ratio [12] of 31. It also gave a Max [11] of 111 mmHg.

In the case of `CC1=NCC2(CCc3ccccc3C2)N1C` (stereo unspecified), the Emax (Canis familiaris [6]) is reported as 0, the Emax (Canis familiaris [7]) is reported as 0 and the C20 [8] is reported as 1060 µg/kg. For the same molecule, the Ratio [9] was 1, the Ratio [10] was 1.1 and the Max [11] was 73 mmHg.

In the case of `C1=NCC2(CCc3cc4c(cc3C2)CCC4)N1` (stereo unspecified), the EC50 (Canis familiaris [5]) is reported as 70 nM, the Emax (Canis familiaris [6]) is reported as 0 and the Emax (Canis familiaris [7]) is reported as 17. The C20 [8] was 74 µg/kg, the Ratio [9] was 1.1 and the Ratio [10] was 5. For the same molecule, the Ratio [13] was 1057 and the Max [11] was 68 mmHg.
